Screening results from PubChem BioAssay.
PME-1 primary: PME-1 (human) inhibition; hit rate 0.53% among 320,000; Q9Y570; AID 2130; recombinant PME-1, FP-Rh probe fluorescence polarization; inhibition, % at 5.9 µM;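 active = inhibition above the campaign mean of all compounds plus 3 SD, cut at about 26% in these data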;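 note: competitive labeling of PME-1 active site by serine hydrolase directed probe; inhibitors block probe labeling so polarization falls and inhibition rises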
Target sequence (Q9Y570 whole entry, looked up): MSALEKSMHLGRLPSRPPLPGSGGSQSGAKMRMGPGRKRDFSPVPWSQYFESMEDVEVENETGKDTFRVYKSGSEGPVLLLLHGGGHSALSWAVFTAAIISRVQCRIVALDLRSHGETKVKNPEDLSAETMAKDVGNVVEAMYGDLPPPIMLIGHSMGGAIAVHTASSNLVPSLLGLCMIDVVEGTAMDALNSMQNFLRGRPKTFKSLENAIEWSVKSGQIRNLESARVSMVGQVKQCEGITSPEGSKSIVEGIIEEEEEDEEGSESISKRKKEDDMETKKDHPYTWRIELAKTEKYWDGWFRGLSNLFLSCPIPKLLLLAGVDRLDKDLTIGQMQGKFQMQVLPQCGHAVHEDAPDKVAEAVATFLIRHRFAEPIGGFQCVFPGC
LYPLA2 inh: counter-screen for PME1 inhibitors: inhibitors of human LYPLA2. hit rate 0.38% among 320,000. inhibition, % at 5.9 µM. recombinant LYPLA2, FP-Rh probe fluorescence polarization. O95372;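 active = inhibition above the screen-wide mean plus 3 SD, limit set per campaign, cut at about 26% in these data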
PAD4 FP inh: blocks human protein arginine deiminase 4; Q9UM07; recombinant PAD4, RCA probe fluorescence polarization; inhibition, % at 6.36 µM; hit rate 0.41% among 330,000; AID 485272;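 active = percent inhibition above a cutoff equal to the mean of all tested compounds plus 3 SD, cut at about 15% in these data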
RBBP9 inh: inhibitors of human serine hydrolase RBBP9; recombinant RBBP9, FP-Rh probe fluorescence polarization; inhibition, % at 7.94 µM; hit rate 0.2% among 220,000; AID 1515;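 active = inhibition above the campaign mean of all tested compounds plus 3 SD, cut at about 14% in these data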
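System: RBBP9 protein / Buffer or medium: Tris/NaCl buffer pH 8.0 with 0.1% Pluronic / Probe or stimulus: Serine-hydrolase probe FP-Rh, 375 nM pre-mixing / Dosing: 7.94 µM single dose, 0.794% DMSO / Times: enzyme-compound preincubation 30 min, then probe labeling 45 min, 25 °C / Technique: fluorescence polarization (mP), excitation 525 nm, emission 598 nm / Replication: singlicate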
Fam108B counter: blocks mouse Fam108B hydrolase in RBBP9 counter-screen. recombinant Fam108B, FP-Rh probe fluorescence polarization. AID 1947. hit rate 0.33% among 300,000. inhibition, % at 9.51 µM;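 active = inhibition above the screen mean inhibition plus 3 SD, computed separately per campaign, cut at about 18% in these data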;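 note: inhibitors lower polarization as less probe binds the enzyme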
LYPLA1 inh: LYPLA1 (human) inhibition in PME1 counter-screen | O75608 | hit rate 0.16% among 320,000 | recombinant LYPLA1, FP-Rh probe fluorescence polarization | inhibition, % at 5.9 µM | AID 2174;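 active = inhibition above the mean of all tested compounds plus 3 SD, set per campaign, cut at about 14% in these data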;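 note: inhibitors block serine hydrolase probe labeling of LYPLA1 so polarization falls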
Target sequence (O75608 whole entry, looked up): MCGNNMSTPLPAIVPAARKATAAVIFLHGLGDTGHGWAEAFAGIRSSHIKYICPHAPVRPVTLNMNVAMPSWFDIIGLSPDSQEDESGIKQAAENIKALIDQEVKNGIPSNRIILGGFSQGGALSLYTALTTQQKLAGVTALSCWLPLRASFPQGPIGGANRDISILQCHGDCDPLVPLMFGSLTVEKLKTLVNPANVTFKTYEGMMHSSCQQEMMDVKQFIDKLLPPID
PAD4 FP conf: PAD4 (human) inhibition, confirmed | recombinant PAD4, RCA probe fluorescence polarization | inhibition, % at 6.36 µM | hit rate 28% among 1,200 | shares compounds with PAD4 FP inh;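 active = mean inhibition across replicates above the hit cutoff set by the earlier primary screen, cut at about 15% in these data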;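 note: inhibitors block active-site labeling by the probe so polarization falls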
A number is an active result; - = inactive; . = not tested or not shown. A selection: hits, their analogues and other compounds. The true share with any hit is near 1.3%.

SMILES	PME-1 primary	LYPLA2 inh	PAD4 FP inh	RBBP9 inh	Fam108B counter	LYPLA1 inh	PAD4 FP conf
CCS(=O)(=O)c1nc(S(=O)(=O)c2ccc(C)cc2)c(N2CCC(O)CC2)s1	-	-	-	.	-	-	.
Cc1ccc2c(c1)[nH]c1c(=O)n(Cc3ccco3)cnc12	-	-	-	-	-	-	.
COc1ccc(C(CCN)Cc2ccccc2)cc1 (configuration not stated)	-	-	-	-	-	-	.
CC(C)OC(=O)c1sc2nc(-c3ccccc3)ccc2c1N	-	-	-	-	-	-	.
O=[N+]([O-])c1ccc(N2CCN(c3ccccc3)CC2)cc1	-	-	-	.	-	-	.
C=CCN1C=C2C(=O)C(C)(OC(=O)CCC(=O)OC)C(=O)C=C2C=C1C1CC1 (configuration not stated)	-	-	17	.	-	-	-
COc1cccc(CNC(=O)C2CSC3(C)CCC(=O)N23)c1 (configuration not stated)	-	-	-	.	-	-	.
COc1ccc(NC(=O)C(c2cc3c(cc2[N+](=O)[O-])OCO3)N(C)C)cc1 (configuration not stated)	-	-	31	-	-	-	-
COC(=O)c1c(C)oc2ccc(N(C(C)=O)S(=O)(=O)c3ccccc3)cc12	-	-	-	.	-	-	.
O=C(CCC1CCCC1)N1CCN(C(=O)COc2ccccc2)CC1	-	-	-	-	-	-	.
Cc1cc(Cl)ccc1OCC(=O)OCC(=O)c1c(N)n(C)c(=O)n(C)c1=O	-	-	27.4	.	.	-	-
CCN(CC)c1ccc(N=Cc2ccc(N(CC)CC)cc2O)cc1	-	-	17	-	-	-	-
C#CCOCCOCCOCCNc1nc(N2CCN(C(=O)[C@H](Cc3cc4ccccc4[nH]3)n3cc([C@@H](N)C(C)CC)nn3)CC2)nc(N2CCN(C(=O)[C@H](Cc3cc4ccccc4[nH]3)n3cc([C@@H](N)CC(C)C)nn3)CC2)n1 (some centres not stated)	-	-	-	-	-	-	.
CCOc1ccc(N(CC(=O)N/N=C/c2ccc(OC(C)C)cc2)S(C)(=O)=O)cc1	-	-	-	-	-	-	.
O=C1CCCC(=O)N1c1ccc(N2CCN(c3ccccc3)CC2)c([N+](=O)[O-])c1	-	-	-	-	-	-	.
Cc1nnc(N/N=C/c2ccc(-c3ccccc3F)o2)n1N	-	-	25	-	-	-	-
C(=Nc1ccc(N2CCOCC2)cc1)c1c[nH]c2ccccc12	-	-	17	-	-	-	-
Oc1ccc2ccccc2c1C=Nc1ccc(N2CCOCC2)cc1	-	-	46	-	-	-	-
N#Cc1cc2c(nc1SCc1ccc(Cl)nc1)CCCCC2	-	-	-	-	-	-	.
Nc1ccc(N(CCO)CCO)cc1	-	-	59	-	-	-	-
CC1CCCC(NC(=O)COC(=O)c2ccc([N+](=O)[O-])s2)C1C (configuration not stated)	.	.	15	.	.	.	-
O=C(c1cccc(N2C(=O)C3C4C=CC(C4)C3C2=O)c1)N1CCN(c2ccccc2)CC1 (configuration not stated)	-	-	-	-	-	-	.
COCCCNC(=S)Nc1cccc2ncccc12	-	-	-	-	-	-	.
CC(C)Cn1c(N)c(C(=O)COC(=O)Cc2cccs2)c(=O)n(C)c1=O	-	-	46	.	-	-	-
COc1cccc(C(=O)OCC(=O)c2c(N)n(C)c(=O)n(C)c2=O)c1	-	-	22.0	.	.	-	-
SMILES	PME-1 primary	LYPLA2 inh	PAD4 FP inh	RBBP9 inh	Fam108B counter	LYPLA1 inh	PAD4 FP conf
O=C(CCc1ccc(O)c(O)c1)N/N=C/c1ccc2c(c1)OCO2	-	-	-	.	-	-	.
CSCCC(=O)N1CCC(n2nccc2NC(=O)c2ccc3c(c2)OCO3)CC1	-	-	-	.	-	-	.
CCC(=O)N1CCN(c2ccc(NC(=S)NC(=O)COc3ccccc3)cc2)CC1	-	-	-	-	-	-	.
CCN(CC)CCNC(=O)c1cn(CC)c2ccc(S(=O)(=O)N(C)C3CCCCC3)cc2c1=O	-	-	-	.	-	-	.
Cc1ccsc1CN(C)C(=O)c1ccc(Oc2ccccc2)cc1	-	-	-	.	-	-	.
CCC1(C)Cc2c(sc3nc(SC)[nH]c(=S)c23)CO1 (configuration not stated)	-	-	35.7	.	-	-	27.0
Cc1ccc2c(c1)-c1c(ssc1=S)C(C)(C)N2C(=O)CSc1nncn1C	-	-	17	-	-	-	22
Cc1ccc(-c2nc3ccc([N+](=O)[O-])cc3[nH]2)cc1	-	-	-	-	-	-	.
O=C(O)/C=C1\NC(=O)c2ccccc21	-	-	-	-	-	-	.
Cc1oc(-c2ccccc2Cl)nc1CS(=O)(=O)CC(=O)NCCN1CCOCC1	-	-	-	.	-	-	.
Cn1nnnc1Sc1ncnc2scc(-c3cc4ccccc4o3)c12	-	-	16	.	.	-	-
COC(=O)c1cc(C)nc(Sc2ccccc2N)n1	-	-	68.4	-	-	-	77.9
CCc1nnc(N/N=C/c2ccc(-c3ccc([N+](=O)[O-])cc3)o2)n1N	-	-	25	-	-	-	-
Cn1c(N)c(C(=O)COC(=O)COc2ccc(Br)cc2)c(=O)n(C)c1=O	-	-	171.4	.	.	-	-
Cc1nnc(N/N=C\c2ccc(-c3ccccc3[N+](=O)[O-])o2)n1N	-	-	35	-	-	-	-
O=C1N/C(=C\c2ccc(O)cc2)C(=O)c2ccccc21	-	-	30	-	-	-	-
O=C(COc1ccc(/C=N/NC(=O)C(=O)N2CCCCC2)cc1)Nc1ccccc1Cl	-	-	-	-	-	-	.
COCCCn1c(=S)[nH]c2c(sc3ccccc32)c1=O	-	-	18	-	-	-	-
NC(=Nc1ccc(N)cc1)C(N)=Nc1ccc(N)cc1	-	-	46	-	-	-	-
COc1cc(C(=O)c2nccc3cc(OC)c(OC)cc23)c([N+](=O)[O-])cc1OC	-	-	40	-	-	-	-
Cc1ccc(S(=O)(=O)N2CCN(C(=O)Cc3ccccc3)CC2)cc1C	-	-	22	.	.	-	-
COC(=O)c1ccccc1-c1ccc(/C=N/NC(N)=O)o1	-	-	-	-	-	-	.
COc1cc(NC(=O)COc2cccc(C)c2C)ccc1NC(=O)c1ccco1	-	-	-	.	-	-	.
O=C1C=C(Nc2cccc3cccnc23)c2ccccc2C1=O	-	-	34	.	-	-	54
COc1cc2c(C#N)c(N3CCOCC3)nc(N)c2c(N)n1	-	-	18.2	-	-	-	-
Cc1csc(NC(=O)CSc2ncnc3c2cnn3-c2ccccc2Cl)n1	-	-	15	-	-	-	-
CCOc1cc(N2CCOCC2)c(OCC)cc1NC(=O)CSc1ncccc1C(=O)O	.	.	39	.	.	.	-
O=C1C=C(Nc2ccccc2)c2ccccc2C1=O	.	.	.	-	.	.	.
CCCc1c(O)nc(SCCN(CCC)CCC)[nH]c1=O	-	-	48	-	-	-	-
O=C1C=C(O)c2cccc3cccc1c23	-	-	-	.	-	-	.
